Converted amounts (≈) assume the structure as drawn.
Tests used:
KB = assay: Cytotoxicity against human KB cells; assay type: functional, cell-based
[1] = Reversal of multidrug resistance in human 2780AD cells assessed as increase in vincristine accumulation at 10 ug/ml relative to verapamil; assay type: functional, A2780 ADR
[2] = Reversal of multidrug resistance in human 2780AD cells assessed as increase in vincristine accumulation at 1 ug/ml relative to verapamil; assay type: functional, A2780 ADR
P388 [3] = assay: Antitumor activity against vincristine-resistant mouse P388 cells implanted in CDF1 mouse at 0.2 mg/kg assessed as median survival time relative to control; assay type: functional
How it was run: (§1)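 CDF1 mice were implanted i.p. with P388/VCR (vincristine-resistant) leukemia cells on day 0. Vincristine was given i.p. daily for 5 days, alone or together with a taxoid at 200 mg/kg. There were 5 mice per group. T/C (%) is the median survival time of treated mice divided by that of untreated control mice.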

P388 [4] = assay: Antitumor activity against vincristine-resistant mouse P388 cells implanted in CDF1 mouse at 0.1 mg/kg assessed as median survival time relative to control; assay type: functional; how it was run: as §1

C=C1[C@@H](OC(=O)/C=C/c2ccccc2)CC[C@@]2(C)[C@@H](O)[C@H](OC(C)=O)C3=C(C)C(=O)C[C@@H]([C@@H](OC(C)=O)[C@H]12)C3(C)C
IC50 (KB): 0.08 µg/mL (≈ 0.142 µM) | Activity [1]: 185%

C=C1[C@@H](OC(=O)/C=C/c2ccccc2)CC[C@@]2(C)[C@@H](OC(C)=O)[C@H](OC(C)=O)C3=C(C)C(=O)C[C@@H]([C@@H](O)[C@H]12)C3(C)C
Activity [1]: 191%

C=C1[C@@H](OC(=O)/C=C/c2ccccc2)CC[C@@]2(C)[C@@H](OC(C)=O)[C@H](OC(C)=O)[C@@]34O[C@]3(C)C(=O)C[C@@H]([C@@H](OC(C)=O)[C@H]12)C4(C)C
Activity [2]: 142%

C=C1[C@@H](OC(=O)/C=C/c2ccccc2)CC[C@@]2(C)[C@@H](OC(C)=O)[C@H](OC(C)=O)[C@@]34[C@H](C)C(=O)C[C@@](O)([C@@H](OC(C)=O)[C@@]132)C4(C)C
Activity [2]: 204%

CCCC(=O)N[C@@H](c1ccccc1)[C@@H](O)C(=O)O[C@H]1C[C@@]2(O)[C@@H](OC(=O)c3ccccc3)[C@@H]3[C@]4(OC(C)=O)CO[C@@H]4C[C@H](O)[C@@]3(C)C(=O)[C@H](OC(C)=O)C(=C1C)C2(C)C [TAXCULTIN]
IC50 (KB): 0.0015 µg/mL (≈ 0.00183 µM)

CCCCCC(=O)N[C@@H](c1ccccc1)[C@@H](O)C(=O)O[C@H]1C[C@@]2(O)[C@@H](OC(=O)c3ccccc3)[C@@H]3[C@]4(OC(C)=O)CO[C@@H]4C[C@H](O)[C@@]3(C)C(=O)[C@H](OC(C)=O)C(=C1C)C2(C)C [TAXOL C]
IC50 (KB): 0.0015 µg/mL (≈ 0.00177 µM)

C/C=C(\C)C(=O)O[C@@H]1C2=C(C)[C@@H](O)C[C@@](C(C)(C)O)([C@@H](OC(C)=O)[C@@H]3[C@]4(OC(C)=O)CO[C@@H]4C[C@H](OC(C)=O)[C@@]3(C)[C@H]1OC(C)=O)C2(C)C [TAXUSPINE Q]
IC50 (KB): 0.08 µg/mL (≈ 0.115 µM)

C=C1[C@@H](OC(=O)/C=C/c2ccccc2)C[C@H](OC(C)=O)[C@@]2(CO)[C@@H](OC(C)=O)[C@H](OC(C)=O)[C@]3(O)[C@@]4(C)CO[C@]3(C)C(=O)C[C@H]4[C@@H](OC(C)=O)[C@H]12 [TAXUSPINE S]
IC50 (KB): 0.08 µg/mL (≈ 0.112 µM)

C=C1[C@@H](OC(=O)/C=C/c2ccccc2)C[C@H](OC(C)=O)[C@@]2(COC(C)=O)[C@@H](OC(C)=O)[C@H](O)[C@]3(O)[C@@]4(C)CO[C@]3(C)C(=O)C[C@H]4[C@@H](OC(C)=O)[C@H]12 [TAXUSPINE T]
IC50 (KB): 0.08 µg/mL (≈ 0.112 µM)

CC(=O)O[C@H]1C[C@H]2[C@@H](OC(C)=O)/C=C3\C[C@](C)(C(=O)[C@H](O)C(=C1C)C2(C)C)[C@@H](OC(C)=O)C[C@@H]3O [TAXUSPINE W]
IC50 (KB): 0.08 µg/mL (≈ 0.162 µM)

CC[C@]1(O)C[C@H]2CN(CCc3c([nH]c4ccccc34)[C@@](C(=O)OC)(c3cc4c(cc3OC)N(C=O)[C@H]3[C@@](O)(C(=O)OC)[C@H](OC(C)=O)[C@]5(CC)C=CCN6CC[C@]43[C@@H]65)C2)C1 [VINCRISTINE]
T/C (P388 [3]): 110% | T/C (P388 [4]): 92%

Reference: ChEMBL document CHEMBL1138436, “Biological activity and chemistry of taxoids from the Japanese yew, Taxus cuspidata” (J Nat Prod, 2004)
